For three molecules, Activity results are on record in ChEMBL document CHEMBL3351625, “Ethyl 2-(benzylidene)-7-methyl-3-oxo-2,3-dihydro-5H-thiazolo[3,2-a]pyrimidine-6-carboxylate analogues as a new scaffold for protein kinase casein kinase 2 inhibitor” (Bioorg Med Chem, 2014).

The species named for test [1] is Homo sapiens. Kind of test: Inhibition of human PKA assessed as residual activity at 10 uM by KinaseProfiler assay. In outline:
(§1)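 Radioactive phosphorylation assays were run by an outsourced profiling service. Each of 31 human kinases was tested with inhibitor at 10 µM. Residual activity is expressed as a percentage of the mean activity in positive-control wells, which contained all reaction components except inhibitor plus DMSO as solvent control.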

Test [2] addresses Mitogen-activated protein kinase 1 (Homo sapiens) (UniProt P28482). Kind of test: Inhibition of human MAPK2 assessed as residual activity at 10 uM by KinaseProfiler assay. In outline:
as §1

The target of test [3] is T1, Mitogen-activated protein kinase 12 (Homo sapiens) (UniProt P53778).
T1 sequence (whole entry): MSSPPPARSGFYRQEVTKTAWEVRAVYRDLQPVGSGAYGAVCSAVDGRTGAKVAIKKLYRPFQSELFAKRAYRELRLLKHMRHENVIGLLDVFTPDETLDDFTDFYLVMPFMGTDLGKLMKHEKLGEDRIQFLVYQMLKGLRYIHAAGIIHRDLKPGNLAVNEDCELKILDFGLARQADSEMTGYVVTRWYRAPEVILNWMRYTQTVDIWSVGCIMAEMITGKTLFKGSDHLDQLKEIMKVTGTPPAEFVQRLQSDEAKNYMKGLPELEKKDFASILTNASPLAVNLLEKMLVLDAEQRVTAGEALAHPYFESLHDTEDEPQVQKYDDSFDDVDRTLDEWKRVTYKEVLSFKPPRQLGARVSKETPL
Kind of test: Inhibition of human SAPK3 assessed as residual activity at 10 uM by KinaseProfiler assay. In outline: as §1

The target in test [4] is Tyrosine-protein kinase Fgr (Homo sapiens) (UniProt P09769). The experiment in a line: Inhibition of human Fgr assessed as residual activity at 10 uM by KinaseProfiler assay. In outline:
as §1

Test [5] deals with Tyrosine-protein kinase Lck (Homo sapiens) (UniProt P06239). The experiment in a line: Inhibition of human Lck assessed as residual activity at 10 uM by KinaseProfiler assay. In outline: as §1
The target of test [6] is MAP kinase-activated protein kinase 3 (Homo sapiens) (UniProt Q16644). Kind of test: Inhibition of human MAPKAP-K3 assessed as residual activity at 10 uM by KinaseProfiler assay. In outline: as §1
Test [7] addresses T2, Serine/threonine-protein kinase Sgk1 (Homo sapiens) (UniProt O00141).
T2 sequence (whole entry): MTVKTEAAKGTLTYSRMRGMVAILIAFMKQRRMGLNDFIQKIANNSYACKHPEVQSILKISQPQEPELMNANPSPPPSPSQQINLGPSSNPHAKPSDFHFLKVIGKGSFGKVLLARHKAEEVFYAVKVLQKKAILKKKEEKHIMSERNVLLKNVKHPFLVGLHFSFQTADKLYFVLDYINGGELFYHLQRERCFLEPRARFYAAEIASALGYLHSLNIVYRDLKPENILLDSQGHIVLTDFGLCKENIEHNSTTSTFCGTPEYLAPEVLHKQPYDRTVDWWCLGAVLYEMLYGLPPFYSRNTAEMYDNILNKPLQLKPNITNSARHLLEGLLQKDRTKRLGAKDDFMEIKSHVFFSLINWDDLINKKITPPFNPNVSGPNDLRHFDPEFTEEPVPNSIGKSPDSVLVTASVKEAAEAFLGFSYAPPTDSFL
The experiment in a line: Inhibition of human SGK assessed as residual activity at 10 uM by KinaseProfiler assay. In outline: as §1

Test [8] concerns the target RAC-alpha serine/threonine-protein kinase (Homo sapiens) (UniProt P31749). Kind of test: Inhibition of human PKBalpha assessed as residual activity at 10 uM by KinaseProfiler assay. In outline: as §1
The target of test [9] is 5'-AMP-activated protein kinase catalytic subunit alpha-1 (Homo sapiens) (UniProt Q13131). The experiment in a line: Inhibition of human AMPKalpha1 assessed as residual activity at 10 uM by KinaseProfiler assay. In outline: as §1
Test [10] addresses T3, Mitogen-activated protein kinase kinase kinase kinase 2 (Homo sapiens) (UniProt Q12851).
T3 sequence (whole entry): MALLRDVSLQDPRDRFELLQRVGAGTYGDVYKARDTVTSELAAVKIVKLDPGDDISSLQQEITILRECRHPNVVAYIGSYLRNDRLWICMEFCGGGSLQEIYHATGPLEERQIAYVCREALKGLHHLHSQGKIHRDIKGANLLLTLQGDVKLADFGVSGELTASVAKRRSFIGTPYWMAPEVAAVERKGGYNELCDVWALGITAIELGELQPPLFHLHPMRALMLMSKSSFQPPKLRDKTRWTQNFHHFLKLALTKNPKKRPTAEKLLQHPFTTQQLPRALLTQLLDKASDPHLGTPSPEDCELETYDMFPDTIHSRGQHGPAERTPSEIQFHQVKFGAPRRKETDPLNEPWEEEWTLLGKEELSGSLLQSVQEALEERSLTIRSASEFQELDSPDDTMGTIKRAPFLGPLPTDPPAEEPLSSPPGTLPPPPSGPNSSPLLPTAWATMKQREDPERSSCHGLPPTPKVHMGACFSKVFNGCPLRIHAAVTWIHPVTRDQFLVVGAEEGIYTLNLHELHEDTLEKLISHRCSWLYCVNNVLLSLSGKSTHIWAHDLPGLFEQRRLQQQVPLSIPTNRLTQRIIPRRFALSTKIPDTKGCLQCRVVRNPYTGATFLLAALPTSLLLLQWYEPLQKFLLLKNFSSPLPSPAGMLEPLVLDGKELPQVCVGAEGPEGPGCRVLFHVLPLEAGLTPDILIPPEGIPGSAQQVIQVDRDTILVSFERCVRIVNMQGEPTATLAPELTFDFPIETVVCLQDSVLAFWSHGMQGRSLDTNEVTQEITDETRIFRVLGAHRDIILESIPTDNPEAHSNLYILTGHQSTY
Kind of test: Inhibition of human GCK assessed as residual activity at 10 uM by KinaseProfiler assay. In outline: as §1

The target of test [11] is Glycogen synthase kinase-3 beta (Homo sapiens) (UniProt P49841). The experiment in a line: Inhibition of human GSK3beta assessed as residual activity at 10 uM by KinaseProfiler assay. In outline: as §1
Test [12] addresses Mitogen-activated protein kinase 8 (Homo sapiens) (UniProt P45983). Kind of test: Inhibition of human JNK1alpha1 assessed as residual activity at 10 uM by KinaseProfiler assay. In outline:
as §1

The target of test [13] is Mitogen-activated protein kinase 14 (Homo sapiens) (UniProt Q16539). Kind of test: Inhibition of human SAPK2a assessed as residual activity at 10 uM by KinaseProfiler assay. In a few lines:
as §1

The target in test [14] is Tyrosine-protein kinase CSK (Homo sapiens) (UniProt P41240). The experiment in a line: Inhibition of human CSK assessed as residual activity at 10 uM by KinaseProfiler assay. In outline: as §1
The target in test [15] is MAP kinase-activated protein kinase 2 (Homo sapiens) (UniProt P49137). The experiment in a line: Inhibition of human MAPKAP-K2 assessed as residual activity at 10 uM by KinaseProfiler assay. In a few lines:
as §1

Test [16] has as its target Mitogen-activated protein kinase 11 (Homo sapiens) (UniProt Q15759). The experiment in a line: Inhibition of human SAPK2b assessed as residual activity at 10 uM by KinaseProfiler assay. In a few lines: as §1
The target in test [17] is Tyrosine-protein kinase Lyn (Homo sapiens) (UniProt P07948). The experiment in a line: Inhibition of human Lyn assessed as residual activity at 10 uM by KinaseProfiler assay. In outline: as §1
Chain of Tyrosine-protein kinase Lyn (Homo sapiens) (P07948 2-512 limits assumed): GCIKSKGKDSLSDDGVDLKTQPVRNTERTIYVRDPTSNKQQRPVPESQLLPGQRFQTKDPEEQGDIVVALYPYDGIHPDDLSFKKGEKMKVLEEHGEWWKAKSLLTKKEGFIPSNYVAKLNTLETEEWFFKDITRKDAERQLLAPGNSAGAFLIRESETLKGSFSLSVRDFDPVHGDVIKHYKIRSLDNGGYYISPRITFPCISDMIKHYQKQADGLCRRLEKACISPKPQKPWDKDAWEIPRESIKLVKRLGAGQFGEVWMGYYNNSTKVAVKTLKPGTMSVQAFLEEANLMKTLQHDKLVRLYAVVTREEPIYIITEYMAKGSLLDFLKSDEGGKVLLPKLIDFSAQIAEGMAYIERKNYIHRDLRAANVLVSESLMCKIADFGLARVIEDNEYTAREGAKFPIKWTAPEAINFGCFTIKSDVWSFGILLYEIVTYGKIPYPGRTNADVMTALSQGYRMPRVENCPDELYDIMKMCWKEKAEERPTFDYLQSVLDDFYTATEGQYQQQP

Chain of MAP kinase-activated protein kinase 3 (Homo sapiens) (Q16644 whole entry, looked up): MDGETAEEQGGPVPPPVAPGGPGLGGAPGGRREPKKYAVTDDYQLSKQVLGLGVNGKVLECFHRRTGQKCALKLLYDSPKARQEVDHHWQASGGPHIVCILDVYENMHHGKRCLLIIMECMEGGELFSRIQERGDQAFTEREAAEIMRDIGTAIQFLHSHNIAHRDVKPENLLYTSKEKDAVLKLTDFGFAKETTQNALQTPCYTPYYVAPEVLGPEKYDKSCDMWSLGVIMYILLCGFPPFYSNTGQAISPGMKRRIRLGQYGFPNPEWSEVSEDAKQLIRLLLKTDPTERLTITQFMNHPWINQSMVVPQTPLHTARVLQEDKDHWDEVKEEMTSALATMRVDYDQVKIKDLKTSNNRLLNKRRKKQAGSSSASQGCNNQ
Chain of Mitogen-activated protein kinase 14 (Homo sapiens) (Q16539 whole entry): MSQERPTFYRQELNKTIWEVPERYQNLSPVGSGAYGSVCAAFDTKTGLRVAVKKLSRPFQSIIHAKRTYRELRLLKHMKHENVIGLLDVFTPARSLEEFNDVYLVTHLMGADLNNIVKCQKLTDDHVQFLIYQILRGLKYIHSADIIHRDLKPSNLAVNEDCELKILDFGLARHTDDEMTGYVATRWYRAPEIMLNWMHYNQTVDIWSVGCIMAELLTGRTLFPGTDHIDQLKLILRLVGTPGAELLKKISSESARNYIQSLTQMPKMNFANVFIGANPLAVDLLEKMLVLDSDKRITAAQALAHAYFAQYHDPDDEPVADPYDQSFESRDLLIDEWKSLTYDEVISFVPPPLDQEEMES
Chain of MAP kinase-activated protein kinase 2 (Homo sapiens) (P49137 whole entry, looked up): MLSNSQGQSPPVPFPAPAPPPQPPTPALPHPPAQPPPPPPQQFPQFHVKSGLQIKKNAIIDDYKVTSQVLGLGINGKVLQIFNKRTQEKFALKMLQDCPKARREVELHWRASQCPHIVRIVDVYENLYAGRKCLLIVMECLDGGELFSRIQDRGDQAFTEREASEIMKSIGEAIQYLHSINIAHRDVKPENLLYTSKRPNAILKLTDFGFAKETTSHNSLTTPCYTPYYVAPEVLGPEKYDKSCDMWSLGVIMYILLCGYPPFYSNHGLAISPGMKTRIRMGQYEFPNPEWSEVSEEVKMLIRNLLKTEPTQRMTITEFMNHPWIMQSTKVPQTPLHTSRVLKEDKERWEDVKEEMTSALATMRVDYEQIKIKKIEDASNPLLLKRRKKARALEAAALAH
Chain of Mitogen-activated protein kinase 11 (Homo sapiens) (Q15759 whole entry): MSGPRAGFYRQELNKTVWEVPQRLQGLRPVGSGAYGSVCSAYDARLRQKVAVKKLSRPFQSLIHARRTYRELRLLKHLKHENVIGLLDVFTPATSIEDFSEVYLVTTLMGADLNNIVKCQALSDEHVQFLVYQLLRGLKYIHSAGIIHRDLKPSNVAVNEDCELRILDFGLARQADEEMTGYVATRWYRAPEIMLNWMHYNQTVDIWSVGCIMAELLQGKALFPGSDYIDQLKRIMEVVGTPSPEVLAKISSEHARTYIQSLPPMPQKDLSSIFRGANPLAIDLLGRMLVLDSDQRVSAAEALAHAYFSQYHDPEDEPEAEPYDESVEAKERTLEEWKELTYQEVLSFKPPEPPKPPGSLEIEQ
Chain of Tyrosine-protein kinase Lck (Homo sapiens) (P06239 2-509 limits assumed): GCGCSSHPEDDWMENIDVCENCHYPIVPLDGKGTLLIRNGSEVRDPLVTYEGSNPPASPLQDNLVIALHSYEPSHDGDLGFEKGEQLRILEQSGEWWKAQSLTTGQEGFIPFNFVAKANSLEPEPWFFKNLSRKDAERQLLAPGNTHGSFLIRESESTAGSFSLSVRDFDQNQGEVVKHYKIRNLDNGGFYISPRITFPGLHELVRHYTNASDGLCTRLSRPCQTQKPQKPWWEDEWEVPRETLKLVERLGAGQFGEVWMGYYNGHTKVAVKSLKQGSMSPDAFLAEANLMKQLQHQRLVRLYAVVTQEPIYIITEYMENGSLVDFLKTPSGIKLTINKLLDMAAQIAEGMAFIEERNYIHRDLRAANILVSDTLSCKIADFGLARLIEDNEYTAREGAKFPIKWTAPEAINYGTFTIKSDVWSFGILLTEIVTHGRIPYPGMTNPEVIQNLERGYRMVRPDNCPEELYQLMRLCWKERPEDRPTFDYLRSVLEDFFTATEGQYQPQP
Chain of 5'-AMP-activated protein kinase catalytic subunit alpha-1 (Homo sapiens) (Q13131 whole entry, looked up): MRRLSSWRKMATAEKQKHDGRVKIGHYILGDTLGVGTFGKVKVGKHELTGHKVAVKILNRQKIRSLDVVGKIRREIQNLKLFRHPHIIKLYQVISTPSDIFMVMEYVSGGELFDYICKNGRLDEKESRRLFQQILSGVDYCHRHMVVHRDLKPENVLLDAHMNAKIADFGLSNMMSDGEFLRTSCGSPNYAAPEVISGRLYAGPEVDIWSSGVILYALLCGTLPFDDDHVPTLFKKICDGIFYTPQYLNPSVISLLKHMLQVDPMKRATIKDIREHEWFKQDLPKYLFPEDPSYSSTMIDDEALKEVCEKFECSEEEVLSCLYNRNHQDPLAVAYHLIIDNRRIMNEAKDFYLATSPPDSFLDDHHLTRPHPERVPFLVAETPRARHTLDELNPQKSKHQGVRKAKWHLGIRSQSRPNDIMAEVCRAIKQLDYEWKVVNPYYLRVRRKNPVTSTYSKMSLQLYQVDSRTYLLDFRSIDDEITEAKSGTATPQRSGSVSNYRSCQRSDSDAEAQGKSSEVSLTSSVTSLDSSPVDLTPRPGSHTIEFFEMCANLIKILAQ
Chain of RAC-alpha serine/threonine-protein kinase (Homo sapiens) (P31749 whole entry): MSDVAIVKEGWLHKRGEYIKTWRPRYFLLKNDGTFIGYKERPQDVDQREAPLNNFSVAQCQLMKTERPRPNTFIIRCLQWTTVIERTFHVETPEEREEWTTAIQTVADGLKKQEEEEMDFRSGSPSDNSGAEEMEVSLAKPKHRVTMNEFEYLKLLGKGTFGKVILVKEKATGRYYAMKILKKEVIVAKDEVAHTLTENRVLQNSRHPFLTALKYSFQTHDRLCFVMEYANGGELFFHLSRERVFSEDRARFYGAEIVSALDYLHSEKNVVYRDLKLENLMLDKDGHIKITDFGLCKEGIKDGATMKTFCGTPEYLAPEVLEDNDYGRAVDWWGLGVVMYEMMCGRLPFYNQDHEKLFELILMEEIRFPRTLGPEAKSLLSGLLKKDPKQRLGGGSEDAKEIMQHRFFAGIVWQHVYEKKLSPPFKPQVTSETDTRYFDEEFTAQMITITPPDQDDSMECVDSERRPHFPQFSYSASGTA
Chain of Mitogen-activated protein kinase 1 (Homo sapiens) (P28482 whole entry): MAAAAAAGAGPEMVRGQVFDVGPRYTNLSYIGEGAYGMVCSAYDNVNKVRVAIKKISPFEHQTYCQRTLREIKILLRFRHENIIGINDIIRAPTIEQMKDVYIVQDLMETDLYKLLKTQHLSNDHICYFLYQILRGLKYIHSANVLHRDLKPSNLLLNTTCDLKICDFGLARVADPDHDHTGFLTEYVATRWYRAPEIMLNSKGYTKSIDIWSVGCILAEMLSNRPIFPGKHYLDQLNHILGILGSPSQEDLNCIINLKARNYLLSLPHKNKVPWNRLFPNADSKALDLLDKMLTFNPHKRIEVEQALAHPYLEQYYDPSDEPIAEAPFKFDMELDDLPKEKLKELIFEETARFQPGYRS
Chain of Tyrosine-protein kinase Fgr (Homo sapiens) (P09769 2-529 limits assumed): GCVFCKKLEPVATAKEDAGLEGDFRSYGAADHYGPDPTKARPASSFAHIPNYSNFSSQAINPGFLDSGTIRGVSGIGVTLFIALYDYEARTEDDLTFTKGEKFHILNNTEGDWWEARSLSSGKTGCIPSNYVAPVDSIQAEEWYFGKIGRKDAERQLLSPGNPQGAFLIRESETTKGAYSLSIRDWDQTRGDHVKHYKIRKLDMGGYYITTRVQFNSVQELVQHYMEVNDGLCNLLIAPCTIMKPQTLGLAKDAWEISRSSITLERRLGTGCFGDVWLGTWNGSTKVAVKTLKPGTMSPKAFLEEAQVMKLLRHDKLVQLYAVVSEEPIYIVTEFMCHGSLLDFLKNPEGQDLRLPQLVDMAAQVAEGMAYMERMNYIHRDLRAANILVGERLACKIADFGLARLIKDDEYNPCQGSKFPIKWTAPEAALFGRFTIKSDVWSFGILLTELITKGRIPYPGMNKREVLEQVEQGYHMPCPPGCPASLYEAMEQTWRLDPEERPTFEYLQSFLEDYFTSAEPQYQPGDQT
Chain of Tyrosine-protein kinase CSK (Homo sapiens) (P41240 2-450 limits assumed): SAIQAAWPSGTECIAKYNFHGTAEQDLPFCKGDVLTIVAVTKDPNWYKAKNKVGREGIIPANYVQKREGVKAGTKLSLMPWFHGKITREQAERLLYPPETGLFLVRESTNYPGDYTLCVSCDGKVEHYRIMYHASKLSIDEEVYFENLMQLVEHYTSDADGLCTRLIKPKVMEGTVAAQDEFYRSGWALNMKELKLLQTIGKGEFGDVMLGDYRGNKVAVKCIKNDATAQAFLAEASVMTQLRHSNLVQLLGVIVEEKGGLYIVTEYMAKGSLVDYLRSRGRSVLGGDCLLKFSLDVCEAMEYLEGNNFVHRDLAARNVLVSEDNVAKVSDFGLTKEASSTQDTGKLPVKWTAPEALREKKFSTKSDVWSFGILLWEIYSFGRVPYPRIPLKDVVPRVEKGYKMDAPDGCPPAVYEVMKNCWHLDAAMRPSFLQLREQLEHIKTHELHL

As to `Brc1c(Br)c(Br)c2[nH]nnc2c1Br`, the Activity in test [1] was found to be 109%; in test [2], 104%; in [3] it was 29%; in test [4] it was 102%; in [5] it was 78%; in test [6], 95%. The Activity in test [7] was 65%; in test [8], 61%; in test [9] it was 75%; in [10] it was 92%; in test [11], 42%; in [12] it was 51%. The Activity in test [13] was 99%; in test [14], 116%; in [15] it was 78%; in [16] it was 112%; in [17] it was 113%.
With `CCOC(=O)C1=C(C)N=c2s/c(=C\c3cc(O)c(O)c(O)c3)c(=O)n2C1c1ccc(Cl)cc1` (stereo unspecified), the Activity in test [1] was 92%; in test [2], 87%; in [3] it was 63%; in test [4], 75%; in test [5] it was 61%; in [6], 122%. In addition, the Activity in test [7] is 61%; in [8], 50%; in [9], 64%; in [10] it was 87%; in test [11] it was 51%; in test [12], 92%. In addition, the Activity was 59% in [13]; 54% in test [14]; 86% in [15]; 101% in test [16]; 5% in test [17].
For the molecule `CCOC(=O)C1=C(C)N=c2s/c(=C\c3ccc(O)c(O)c3)c(=O)n2C1c1ccc(Cl)cc1` (stereo unspecified), the Activity came out at 130% in test [1]; 85% in test [2]; 69% in test [3]; 98% in [4]; 57% in test [5]; 117% in test [6]. In addition, the Activity was found to be 85% in test [7]; 90% in [8]; 82% in test [9]; 87% in test [10]; 52% in test [11]; 101% in test [12]. The Activity in test [13] was found to be 72%; in [14], 82%; in test [15], 98%; in test [16] it was 114%; in test [17], 20%.
